ChEMBL document CHEMBL4673212, “Investigation of synergistic antimicrobial effects of the drug combinations of meropenem and 1,2-benzisoselenazol-3(2H)-one derivatives on carbapenem-resistant Enterobacteriaceae producing NDM-1” (Eur J Med Chem, 2018)

How the values were obtained:
Format in all cases: functional
[1] = system: Klebsiella pneumoniae; assay: Synergistic antibacterial activity against carbapenem-resistant Klebsiella pneumoniae isolate 04 harboring CTX-M-14, VIM-1, TEM-1 and SHV-12 assessed as fractional inhibitory concentration index in presence of meropenem by CLSI protocol based assay
Method in brief: (§1)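 FIC index from MICs of compound alone, meropenem alone, and the 1:1 (mass) compound–meropenem combination, read by eye after overnight incubation in a CLSI-based assay. FIC index = MICcombo/MICcpd + MICcombo/MICMem. FIC index ≤0.5 counted as synergy. At least triplicate assays. Clinical NDM-1 isolates for 17-39; E. coli TG1 carrying the IncX3 blaNDM-1 plasmid for 15.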

[2] = system: Citrobacter freundii; assay: Synergistic antibacterial activity against carbapenem-resistant Citrobacter freundii isolate 35 harboring CTX-M-3, KPC-2 and SHV-12 assessed as fractional inhibitory concentration index in presence of meropenem by CLSI protocol based assay
[3] = system: Enterobacter cloacae; assay: Potentiation of meropenem-induced antibacterial activity against carbapenem-resistant Enterobacter cloacae isolate 09 harboring CTX-M-3, CTX-M-14, TEM-1 and SHV-12 assessed as meropenem MIC by CLSI protocol based assay (Rvb >= 128 ug/ml)
[4] = system: Morganella morganii; assay: Synergistic antibacterial activity against carbapenem-resistant Morganella morganii isolate 23 assessed as fractional inhibitory concentration index in presence of meropenem by CLSI protocol based assay; method in brief: as §1
[5] = system: Enterobacter cloacae; assay: Growth inhibition of carbapenem-resistant Enterobacter cloacae isolate 22 harboring CTX-M-14, TEM-1 and SHV-12 by CLSI protocol based assay
[6] = system: Enterobacter cloacae; assay: Synergistic antibacterial activity against carbapenem-resistant Enterobacter cloacae isolate 27 harboring CTX-M-3, CTX-M-14, TEM-1 and SHV-12 assessed as fractional inhibitory concentration index in presence of meropenem by CLSI protocol based assay; method in brief: as §1
[7] = system: Citrobacter freundii; assay: Growth inhibition of carbapenem-resistant Citrobacter freundii isolate 17 harboring SHV-12 by CLSI protocol based assay
[8] = system: Enterobacter cloacae; assay: Potentiation of meropenem-induced antibacterial activity against carbapenem-resistant Enterobacter cloacae isolate 08 harboring CTX-M-14, TEM-1 and SHV-12 assessed as meropenem MIC by CLSI protocol based assay (reference value: 32 ug/ml)
[9] = system: Escherichia coli; assay: Synergistic antibacterial activity against Escherichia coli TG1 transformed with IncX3 plasmid expressing blaNDM-1 assessed as ratio of negative logarithm of fractional inhibitory concentration index to non-hydrogen atom in presence of meropenem incubated for overnight by CLSI protocol based assay; conditions: time 12 hrs
Method in brief: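 In E. coli TG1 carrying the IncX3 blaNDM-1 plasmid, the FIC index was taken from overnight CLSI-based MICs of compound, meropenem and their 1:1 mass mixture, read by eye. Synergistic efficiency = −ln(FIC index) divided by the number of non-hydrogen atoms. At least triplicate assays.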

[10] = system: Citrobacter freundii; assay: Growth inhibition of carbapenem-resistant Citrobacter freundii isolate 43 by CLSI protocol based assay
[11] = system: Enterobacter cloacae; assay: Potentiation of meropenem-induced antibacterial activity against carbapenem-resistant Enterobacter cloacae isolate 07 harboring CTX-M-14, TEM-1 and SHV-12 assessed as meropenem MIC by CLSI protocol based assay (reference value: 64 ug/ml)
[12] = system: Morganella morganii; assay: Potentiation of meropenem-induced antibacterial activity against carbapenem-resistant Morganella morganii isolate 23 assessed as meropenem MIC by CLSI protocol based assay (reference value: 64 ug/ml)
[13] = system: Enterobacter cloacae; assay: Synergistic antibacterial activity against carbapenem-resistant Enterobacter cloacae isolate 18 harboring IMP-4 and TEM-1 assessed as fractional inhibitory concentration index in presence of meropenem by CLSI protocol based assay
[14] = system: Enterobacter cloacae; assay: Growth inhibition of carbapenem-resistant Enterobacter cloacae isolate 18 harboring IMP-4 and TEM-1 by CLSI protocol based assay
[15] = system: Klebsiella oxytoca; assay: Synergistic antibacterial activity against carbapenem-resistant Klebsiella oxytoca isolate 03 harboring SHV-12 assessed as fractional inhibitory concentration index in presence of meropenem by CLSI protocol based assay; method in brief: as §1
[16] = system: Citrobacter freundii; assay: Synergistic antibacterial activity against carbapenem-resistant Citrobacter freundii isolate 05 harboring SHV-12 assessed as fractional inhibitory concentration index in presence of meropenem by CLSI protocol based assay; method in brief: as §1
[17] = system: Morganella morganii; assay: Synergistic antibacterial activity against carbapenem-resistant Morganella morganii isolate 26 assessed as fractional inhibitory concentration index in presence of meropenem by CLSI protocol based assay; method in brief: as §1
[18] = system: Citrobacter freundii; assay: Synergistic antibacterial activity against carbapenem-resistant Citrobacter freundii isolate 17 harboring SHV-12 assessed as fractional inhibitory concentration index in presence of meropenem by CLSI protocol based assay; method in brief: as §1
[19] = system: Klebsiella oxytoca; assay: Synergistic antibacterial activity against carbapenem-resistant Klebsiella oxytoca isolate 16 harboring SHV-12 assessed as fractional inhibitory concentration index in presence of meropenem by CLSI protocol based assay; method in brief: as §1
[20] = system: Enterobacter cloacae; assay: Synergistic antibacterial activity against carbapenem-resistant Enterobacter cloacae isolate 08 harboring CTX-M-14, TEM-1 and SHV-12 assessed as fractional inhibitory concentration index in presence of meropenem by CLSI protocol based assay; method in brief: as §1
[21] = system: Enterobacter cloacae; assay: Potentiation of meropenem-induced antibacterial activity against carbapenem-resistant Enterobacter cloacae isolate 18 harboring IMP-4 and TEM-1 assessed as meropenem MIC by CLSI protocol based assay (reference value: 32 ug/ml)
[22] = system: Escherichia coli; assay: Growth inhibition of carbapenem-resistant Escherichia coli isolate 34 harboring CTX-M-15, TEM-1 and SHV-12 by CLSI protocol based assay
[23] = system: Klebsiella oxytoca; assay: Growth inhibition of carbapenem-resistant Klebsiella oxytoca isolate 03 harboring SHV-12 by CLSI protocol based assay
[24] = system: Citrobacter freundii; assay: Potentiation of meropenem-induced antibacterial activity against carbapenem-resistant Citrobacter freundii isolate 17 harboring SHV-12 assessed as meropenem MIC by CLSI protocol based assay (reference value: 64 ug/ml)
[25] = system: Enterobacter cloacae; assay: Synergistic antibacterial activity against carbapenem-resistant Enterobacter cloacae isolate 09 harboring CTX-M-3, CTX-M-14, TEM-1 and SHV-12 assessed as fractional inhibitory concentration index in presence of meropenem by CLSI protocol based assay; method in brief: as §1
[26] = system: Escherichia coli; assay: Synergistic antibacterial activity against carbapenem-resistant Escherichia coli isolate 33 harboring CTX-M-15 assessed as fractional inhibitory concentration index in presence of meropenem by CLSI protocol based assay; method in brief: as §1
[27] = system: Klebsiella oxytoca; assay: Potentiation of meropenem-induced antibacterial activity against carbapenem-resistant Klebsiella oxytoca isolate 03 harboring SHV-12 assessed as meropenem MIC by CLSI protocol based assay (Rvb >= 128 ug/ml)
[28] = system: Escherichia coli; assay: Potentiation of meropenem-induced antibacterial activity against carbapenem-resistant Escherichia coli isolate 33 harboring CTX-M-15 assessed as meropenem MIC by CLSI protocol based assay (reference value: 64 ug/ml)
[29] = system: Klebsiella pneumoniae; assay: Potentiation of meropenem-induced antibacterial activity against carbapenem-resistant Klebsiella pneumoniae isolate 04 harboring CTX-M-14, VIM-1, TEM-1 and SHV-12 assessed as meropenem MIC by CLSI protocol based assay (Rvb >= 128 ug/ml)
[30] = system: Enterobacter cloacae; assay: Synergistic antibacterial activity against carbapenem-resistant Enterobacter cloacae isolate 10 harboring CTX-M-14, TEM-1 and SHV-12 assessed as fractional inhibitory concentration index in presence of meropenem by CLSI protocol based assay; method in brief: as §1

| SMILES | fractional inhibitory concentration index (FICI) [1] | fractional inhibitory concentration index (FICI) [2] | MIC [3] [µg/mL] | fractional inhibitory concentration index (FICI) [4] | MIC [5] [µg/mL] | fractional inhibitory concentration index (FICI) [6] | MIC [7] [µg/mL] | MIC [8] [µg/mL] | Ratio [9] | MIC [10] [µg/mL] | MIC [11] [µg/mL] | MIC [12] [µg/mL] | fractional inhibitory concentration index (FICI) [13] | MIC [14] [µg/mL] | fractional inhibitory concentration index (FICI) [15] | fractional inhibitory concentration index (FICI) [16] | fractional inhibitory concentration index (FICI) [17] | fractional inhibitory concentration index (FICI) [18] | fractional inhibitory concentration index (FICI) [19] | fractional inhibitory concentration index (FICI) [20] | further results |
| --- | --- | --- | --- | --- | --- | --- | --- | --- | --- | --- | --- | --- | --- | --- | --- | --- | --- | --- | --- | --- | --- |
| O=c1c2ccccc2[se]n1-c1ccccc1 [EBSELEN] | 1 | 0.5 | ≥ 128 | 1.5 | ≥ 128 | 2.5 | ≥ 128 | 32 | 0.043 | ≥ 128 | 16 | 64 | 2.5 | ≥ 128 | 0.5 | 0.25 | 1.5 | 0.38 | 0.5 | 1.25 | MIC [21]: 64 µg/mL; MIC [22]: ≥ 128 µg/mL; MIC [23]: ≥ 128 µg/mL; MIC [24]: 16 µg/mL; fractional inhibitory concentration index (FICI) [25]: 2; fractional inhibitory concentration index (FICI) [26]: 0.38; MIC [27]: 32 µg/mL; MIC [28]: 16 µg/mL; MIC [29]: 64 µg/mL; fractional inhibitory concentration index (FICI) [30]: 1.5 |
| CC(C)(C)OC(=O)NCCn1[se]c2ccccc2c1=O | 0.5 | 0.13 | 8 | 0.19 | ≥ 128 | 0.16 | ≥ 128 | 4 | 0.153 | ≥ 128 | 8 | 8 | 0.63 | ≥ 128 | 0.13 | 0.13 | 0.05 | 0.09 | 0.13 | 0.16 | MIC [21]: 16 µg/mL; MIC [22]: ≥ 128 µg/mL; MIC [23]: ≥ 128 µg/mL; MIC [24]: 4 µg/mL; fractional inhibitory concentration index (FICI) [25]: 0.13; fractional inhibitory concentration index (FICI) [26]: 0.19; MIC [27]: 8 µg/mL; MIC [28]: 8 µg/mL; MIC [29]: 32 µg/mL; fractional inhibitory concentration index (FICI) [30]: 0.19 |
